Compound activity (PubChem BioAssay)
Shown are actives, neighbours in structure and some others; about 3.3% of the full set was active somewhere.
SIAE inh: human SIAE inhibition, primary screen. SIAE FP-Rh probe binding, fluorescence polarization. inhibition, % at 9.66 µM. 370,000 compounds, 0.69% hits. AID 1053197;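 active = inhibition above a cutoff: mean of compounds within the control limits plus 3 SD of those, cut at about 17% in these data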
Target sequence (Q9HAT2 whole entry, looked up): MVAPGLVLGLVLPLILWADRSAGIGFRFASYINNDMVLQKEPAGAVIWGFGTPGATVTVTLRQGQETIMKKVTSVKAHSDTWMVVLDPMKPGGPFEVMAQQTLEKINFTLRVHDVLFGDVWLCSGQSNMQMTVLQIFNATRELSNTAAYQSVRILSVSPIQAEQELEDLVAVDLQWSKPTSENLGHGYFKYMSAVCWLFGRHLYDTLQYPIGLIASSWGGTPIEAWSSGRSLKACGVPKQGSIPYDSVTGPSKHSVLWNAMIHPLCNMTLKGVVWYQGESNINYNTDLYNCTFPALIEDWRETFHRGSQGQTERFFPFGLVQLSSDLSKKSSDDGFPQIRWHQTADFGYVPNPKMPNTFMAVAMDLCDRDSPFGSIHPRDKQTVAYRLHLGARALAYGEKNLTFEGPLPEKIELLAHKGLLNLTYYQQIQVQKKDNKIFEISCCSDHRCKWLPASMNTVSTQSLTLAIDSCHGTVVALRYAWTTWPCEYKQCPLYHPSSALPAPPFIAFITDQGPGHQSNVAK
HTRA1 inh: inhibitors of human serine peptidase HTRA1; recombinant HTRA1, FP-rhodamine activity-based probe, fluorescence polarization; inhibition, % at 5.96 µM; 340,000 compounds, 0.5% hits; AID 504803; in the data active = inhibition above about 36%
rCAG binder: molecules binding r(CAG) RNA repeats; 370,000 compounds, 1.3% hits; r(CAG) RNA repeat, TO-PRO-1 dye displacement fluorescence; inhibition, % at 3 µM;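 active = inhibition above the plate cutoff, the mean of all test compounds on that plate plus 3 SD, cut at about 35% in these data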;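 note: higher means more dye released from RNA so lower well fluorescence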
mABHD4 FP: inhibits mouse alpha/beta hydrolase domain 4; Q8VD66; purified mABHD4, FP-Rh probe fluorescence polarization; inhibition, % at 8.92 µM; 370,000 compounds, 0.54% hits;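 active = inhibition exceeding the mean over every tested compound plus 3 SD, cut at about 30% in these data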
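Test system: mABHD4 protein | Buffer or medium: HEPES pH 7.0 buffer, 150 mM NaCl, 0.01% Pluronic F-127 | Probe or stimulus: FP-Rh fluorescent activity-based probe, added after compound pre-incubation | Timing: Pre-incubation 45 min, probe exposure 60 min, at 25 °C | Technique: Fluorescence polarization, excitation 525 nm, emission 598 nm, BODIPY TMR filters | Repeats: Single well per compound (singlicate)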
PRMT1 inh: inhibitors of human PRMT1. inhibition, % at 2.79 µM. recombinant PRMT1, activity-based probe fluorescence polarization. 370,000 compounds, 1.3% hits. Q99873;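 active = inhibition above about 21% made by adding two undisclosed values, limit read from the data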
PRMT1 inh conf: PRMT1 (human) inhibition, FP confirmation; shares compounds with PRMT1 inh; 3,300 compounds, 42% hits; recombinant His-PRMT1, activity-based probe fluorescence polarization; inhibition, % at 2.79 µM; AID 687036;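 active = mean inhibition across replicates above the hit cutoff derived for the earlier primary screen, cut at about 22% in these data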
Large screens that a line does not name were inactive (follow-up assays come after a bar, where shown).

Cc1[nH]n(-c2ccccc2)c(=S)c1C=Nc1ccc([N+](=O)[O-])cc1	PRMT1 inh 87 | PRMT1 inh conf 96
CC(CSc1n[nH]c(=S)s1)c1ccccc1 (stereo not drawn)	PRMT1 inh 41 | PRMT1 inh conf 74
CN1C(=O)C(c2cn(C)c3ccccc23)(c2cn(C)c3ccccc23)c2ccccc21	none (no result: HTRA1 inh)
COc1ccc(OC)c2cc3ccccc3cc12	PRMT1 inh 28.9 | PRMT1 inh conf 69.5
NNc1nc(C(F)(F)F)nc2ccccc12	none
COc1ccc(N2C(=O)CC(NC34CC5CC(CC(C5)C3)C4)C2=O)c(OC)c1 (stereo not drawn)	PRMT1 inh 89 | PRMT1 inh conf inactive
CCN1C(=O)CC(N2CCC(c3nc4ccccc4[nH]3)CC2)C1=O (stereo not drawn)	none
c1ccc2c(C3=NNC(=NC4CCCCC4)SC3)c[nH]c2c1	none
COc1cccc(N2C(=O)CC(N3CCC(c4nc5ccccc5[nH]4)CC3)C2=O)c1 (stereo not drawn)	PRMT1 inh 60 | PRMT1 inh conf inactive
O=c1cc(-c2ccccc2Cl)oc2ccc([N+](=O)[O-])c(O)c12	none
Cc1ccc(C(=O)CCS(=O)(=O)c2ccc(F)cc2)cc1	PRMT1 inh 29 | PRMT1 inh conf 26
Cc1ccc(/C=c2\sc3n(c2=O)CN(c2ccc(Br)cc2)CN=3)o1	PRMT1 inh 36 | PRMT1 inh conf inactive
Cc1ccc(C(=O)Cn2nnc(-c3cccs3)n2)cc1	none
Cc1ccc(/C=C2/NC(=O)N(c3ccccc3)C2=O)o1	PRMT1 inh 59.8 | PRMT1 inh conf 30.5
N#Cc1c(=O)c2nc(NCc3ccccc3)ncc2n2ccccc12	none
O=C(NCc1c[nH]c2ccccc12)c1ccccc1	none
COc1cccc2c1-c1c(O)cccc1C2=O	none
O=C1CCC[C@H]2C[C@H](NCc3ccco3)CC[C@]23CCCN13	none (no result: HTRA1 inh, rCAG binder)
COC(=O)C1=C(Nc2ccccc2NC(=O)c2ccccc2C(=O)O)CSC1	PRMT1 inh 26 | PRMT1 inh conf inactive
Cc1cc(NC(=O)CCc2c[nH]c3ccccc23)ccc1Nc1cccnc1	none (no result: HTRA1 inh)
O=C(O)CN1C(=O)S/C(=C\c2ccc3c(c2)OCO3)C1=O	PRMT1 inh 33 | PRMT1 inh conf inactive
CC(C)C[C@@H]1COc2cc(Br)ccc2S(=O)(=O)N1Cc1cn(Cc2ccc(C(F)(F)F)cc2)nn1	none (no result: HTRA1 inh)
Oc1ccccc1N=N/C(=N/Nc1ccccc1O)c1ccccc1	none
CCn1c2ccccc2c2cc(NC(=O)COC(=O)c3cccc(OC)c3)ccc21	none (no result: HTRA1 inh)
FC(F)(F)c1nc2ccccc2nc1N/N=C\c1ccccc1	PRMT1 inh 25.1 | PRMT1 inh conf inactive
CC(=O)Nc1cc(-c2ccccc2N(C)C)cn2c(-c3ccc(S(C)(=O)=O)cc3)cnc12	PRMT1 inh 107.3 (no result: HTRA1 inh) | PRMT1 inh conf inactive
O=C(NN1C(=O)/C(=C/C=C/c2ccccc2)SC1=S)c1ccncc1	none
O=C1NC(=S)SC1=C1CCCCCC1	PRMT1 inh 32 | PRMT1 inh conf inactive
Cc1ccc(SSc2cc(C)ccc2N)c(N)c1	PRMT1 inh 70 | PRMT1 inh conf 87
COCCCN1C(=O)C(CC(=O)NC(c2ccccc2)c2ccccc2)CC(C(=O)N2CCCCCC2)=C1C (stereo not drawn)	none (no result: HTRA1 inh)
CCC(C)[C@H](NC(=O)[C@@H]1CSC2c3ccccc3C(=O)N21)C(=O)N1CCCCC1 (stereo partly drawn)	none
Nc1c(C(=O)NC2CCCC2)sc2nc(-c3cccs3)ccc12	PRMT1 inh 53.4 | PRMT1 inh conf inactive
COCCN(C(=S)Nc1c(C)cc(C)cc1C)C(C)c1cccnc1 (stereo not drawn)	PRMT1 inh 74.2 | PRMT1 inh conf 63.2
COc1ccc(CCN2C(=O)CC(NC34CC5CC(CC(C5)C3)C4)C2=O)cc1OC (stereo not drawn)	PRMT1 inh 67 | PRMT1 inh conf inactive
O=C1CC(N2CCC(Cc3ccccc3)CC2)C(=O)N1CCc1ccccc1 (stereo not drawn)	PRMT1 inh 47 | PRMT1 inh conf inactive
c1ccc(C2Nc3cccc4cccc(c34)N2)cc1	none
CCOC(=O)C1=C(C)NC(=O)NC1c1ccc(-c2ccc(Cl)cc2)o1 (stereo not drawn)	none
O=C1C=CC(=O)N1c1ccccc1N1C(=O)C=CC1=O	PRMT1 inh 92.7 | PRMT1 inh conf 89.9
CCN1Cc2nnn(Cc3ccccc3)c2-c2ccccc2S1(=O)=O	none (no result: HTRA1 inh)
CCCCN(CC(=O)Nc1c(C)cccc1CC)C(=O)SCC	none (no result: SIAE inh, rCAG binder, mABHD4 FP, PRMT1 inh)
Cc1cc(Br)cn2c(Cc3ccccc3C(F)(F)F)c(-c3ccco3)nc12	PRMT1 inh 40 (no result: HTRA1 inh) | PRMT1 inh conf 23
Cc1cccc(N2C(=O)CC(N3CCC(c4nc5ccccc5[nH]4)CC3)C2=O)c1 (stereo not drawn)	PRMT1 inh 47 | PRMT1 inh conf inactive
CCCN1CCS(=O)(=O)N(Cc2cn(Cc3ccc(C)cc3)nn2)C(C(=O)OC)C1 (stereo not drawn)	none (no result: HTRA1 inh)
CCCCNC(=O)C[C@H]1C[C@@]2(C(=O)OC)C(=C[C@H](C3CCCC3)O[C@@H]2C)N(Cc2ccc(Cl)cc2Cl)C1=O	none (no result: HTRA1 inh)
O=C(COC(=O)Cc1cccs1)NCC(=O)Nc1ccc(F)cc1	none
COC(=O)[C@H]1C[C@]2(C/C=C(\C)CCC=C(C)C)c3ccccc3N[C@H]2N1	none (no result: HTRA1 inh, rCAG binder)
C=C(C)COc1ccc2c(C)c(CCC(=O)N3C[C@H]4C[C@@H](C3)c3cccc(=O)n3C4)c(=O)oc2c1	none
Cc1cccc(N2C(=O)c3cccc4cccc(c34)C2=O)c1	none
CC(=O)N1C[C@H]2CON(C)[C@H]2C[C@H]1c1ccccc1-c1ccccc1	none (no result: HTRA1 inh)
COc1ccccc1NC(CC(=O)c1ccccc1)C(=O)OCC(=O)c1ccc(C)c(C)c1 (stereo not drawn)	PRMT1 inh 50 | PRMT1 inh conf inactive
O=C(Nc1ccccc1)C1=C(c2ccccc2)S(=O)(=O)CCS1(=O)=O	PRMT1 inh 47 | PRMT1 inh conf 56
O=C(CSc1nnc(-c2ccccc2)n1Cc1ccco1)Nc1ccc(OCc2ccccc2)cc1	none (no result: HTRA1 inh)
O=C(CN1CC[n+]2c(-c3cccs3)csc21)c1ccc(-c2ccccc2)cc1	PRMT1 inh 32 | PRMT1 inh conf 40
N#CCc1c(C#N)c(N)nc(N2CCOCC2)c1C#N	PRMT1 inh 38.3 | PRMT1 inh conf inactive
COc1ccccc1/C=N\NC(=O)c1c(C)nc2ccc(Cl)cn12	none
O=C(O)C1=C[C@H](c2csc3ccccc23)C[C@H](OCc2ccc(CO)cc2)O1	none
O=C(Cn1c(=O)n(-c2ccc(F)cc2)c(=O)c2sccc21)NC1CCCCC1	none
Cc1ccc(S(=O)(=O)N(C(=O)c2ccncc2)c2ccc(OC(=O)c3ccncc3)c3ccccc23)c(C)c1	none (no result: SIAE inh, rCAG binder, mABHD4 FP, PRMT1 inh)
N=C1/C(=C\c2coc3ccccc3c2=O)C(=O)N=C2SC=CN12	PRMT1 inh 36.4 | PRMT1 inh conf 31.6
Nc1ncnc(N)c1N=Nc1ccccc1	none
CCCOc1ccc(C(=O)NNC(=S)NC(=O)c2ccccc2)cc1	none
